Data on 16 compounds can be found in ChEMBL document CHEMBL1136803, “Azasterols as inhibitors of sterol 24-methyltransferase in Leishmania species and Trypanosoma cruzi” (J Med Chem, 2003).

Each structure is given as a SMILES string. Several values for one entry are separate records, joined by “and”; a condition that tells them apart may be missing. Equal values may be shown once. Bounds are passed on as bounds.

Assay [1] concerns Leishmania amazonensis. In words: (§1) Effect of compound on free sterol compositions of leishmania mexicana amazonensis promastigotes at a concentration of 0.1 uM. The assay is classed as functional. In short, it runs like this: (§2)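 L. mexicana amazonensis promastigotes grown in LIT medium with lactalbumin and 10% fetal calf serum at 26 °C without agitation; cultures started at 2 × 10⁶ cells/mL, drug added at 0.5–1 × 10⁷ cells/mL. Total lipids extracted, split into neutral and polar fractions by silicic acid chromatography, sterols analysed by gas-liquid chromatography; read-out is % 24-alkylated vs 24-nonalkylated sterols.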

Assay [2] relates to Leishmania amazonensis. In words: In vitro inhibitory concentration against Leishmania amazonensis promastigotes. The assay is classed as functional, organism-based. In a few lines:
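L. amazonensis MHOM/BR/75/Josefa promastigotes (mouse-passaged) in Warren's medium with 10% fetal bovine serum at 25 °C; exponential-phase cells incubated with compound 96 h, counted by Neubauer hemocytometer. IC₅₀ from I = Imax·C/(IC₅₀+C), Imax 100%.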

Assay [3] concerns Leishmania amazonensis. Described as §1. The assay is classed as functional. In a few lines:
as §2
The source holds these as a separate data set.

Assay [4] can be described thus: Evaluated for its toxicity against KB cells. The format is cell-based. The following applies: Homo sapiens. In short, it runs like this:
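KB cells seeded at 4 × 10⁴/mL in RPMI 1640 + 10% HIFCS, 24 h at 37 °C, 5% CO₂, then exposed to 300, 30, 3 and 0.3 μg/mL in triplicate for 72 h; podophyllotoxin positive control. AlamarBlue added for 2–4 h, fluorescence at EX/EM 530/585 nm; ED₅₀ relative to blanks and untreated controls.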

In a further assay the test system is Leishmania donovani. In words: In vitro inhibitory concentration against Leishmania donovani intracellular amastigotes. The assay is classed as functional, organism-based. In short, it runs like this: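 CD1 mouse starch-induced peritoneal macrophages in RPMI1640 + 10% HIFCS, 37 °C, 5% CO₂, infected with hamster-spleen L. donovani MHOM/ET/67/L82 amastigotes (5:1); after 24 h drug exposure for 5 days, overlay replaced day 3, top concentration 30 μg/mL, quadruplicates. Methanol-fixed, Giemsa-stained, scored microscopically; ED₅₀ by curve fitting; Pentostam positive control.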

For assay [5], the system named is Leishmania amazonensis. In words: In vitro inhibitory concentration against Leishmania amazonensis intracellular amastigotes. The format is functional, organism-based. In a few lines: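 Swiss mouse peritoneal macrophages adhered 24 h at 37 °C, 5% CO₂, infected with stationary-phase L. amazonensis promastigotes (1:10) at 35 °C for 2 h, washed, held 24 h drug-free, then exposed to compound for 96 h. Bouin-fixed, Giemsa-stained; percentage of infected cells scored, IC₅₀ from hyperbolic inhibition function I = Imax·C/(IC₅₀+C).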

Assay [6] is described as follows: In vitro inhibitory concentration against Trypanosoma cruzi epimastigotes. The format is functional. In a few lines: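 T. cruzi Y strain epimastigotes in liver infusion tryptose medium with 10% fetal bovine serum at 28 °C; exponential-phase parasites incubated with compound 96 h, counted by Neubauer hemocytometer. IC₅₀ from I = Imax·C/(IC₅₀+C), Imax 100%.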

A short description of assay [7]: In vitro inhibitory concentration against Trypanosoma cruzi intracellular amastigotes. The format is functional, cell-based.
Assay [8] concerns Leishmania amazonensis. In words: Effect of compound on free sterol composition of leishmania mexicana amazonensis promastigotes at a concentration of 0 uM,. The format is functional. In a few lines: as §2
Assay [9] has as its system Leishmania amazonensis. In words: Effect of compound on free sterol compositions of leishmania mexicana amazonensis promastigotes at a concentration of 1.0 uM. The format is functional. In short, it runs like this:
as §2

Assay [10] deals with Leishmania amazonensis. In words: Effect of compound on free sterol compositions of leishmania mexicana amazonensis promastigotes at a concentration of 0.01 uM. The assay is classed as functional. In short, it runs like this:
as §2

The subject of assay [11] is Leishmania amazonensis. In words: Effect on free sterol compositions of leishmania mexicana amazonensis promastigotes at a concentration of 0.1 uM. The format is functional. In a few lines: as §2

Regarding `CC(O)(C1CCCCN1)[C@H]1CC[C@H]2[C@@H]3CCC4C[C@@H](O[Si](C)(C)C(C)(C)C)CC[C@]4(C)[C@H]3CC[C@]12C` (some centres undefined), the Effect is on record as below 1% with Leishmania amazonensis [1] and 8.5% in the assay with Leishmania amazonensis [3]. Further, the IC50 with Leishmania amazonensis [2] is 1.09 µM; in assay [4], above 579 µM; in the assay with Leishmania donovani, above 58 µM; with Leishmania amazonensis [5], 0.02 µM; in assay [6], 0.6 µM; in [7], 50 µM.
With `CC(O)(C1CCCCN1)[C@H]1CC[C@H]2[C@@H]3CCC4C[C@@H](O)CC[C@]4(C)[C@H]3CC[C@]12C` (some centres undefined), the Effect in the assay with Leishmania amazonensis [1] amounted to 64.2%; in the assay with Leishmania amazonensis [3] it was 11.1%; in the assay with Leishmania amazonensis [8], 9.8%. Moreover, the IC50 worked out at 0.1 µM in the assay with Leishmania amazonensis [2]; 11.9 µM in assay [4]; 8.9 µM in the assay with Leishmania donovani; 0.01 µM in the assay on Leishmania amazonensis [5]; 0.94 µM in [6]; 7.4 µM in [7].
Regarding `CC(O)(c1ccccn1)[C@H]1CC[C@H]2[C@@H]3CCC4C[C@@H](O[Si](C)(C)C(C)(C)C)CC[C@]4(C)[C@H]3CC[C@]12C` (some centres undefined), the IC50 was 1.88 µM with Leishmania amazonensis [2]; above 586 µM in [4]; above 59 µM in the assay with Leishmania donovani; 1 µM in the assay with Leishmania amazonensis [5]; 0.68 µM in assay [6]; above 59 µM in assay [7].
`CCC(=O)N1CCCC(C(C)(O)[C@H]2CC[C@H]3[C@@H]4CCC5C[C@@H](O)CC[C@]5(C)[C@H]4CC[C@]23C)C1` (some centres undefined): the Effect in the assay on Leishmania amazonensis [9] was 49.7%; in the assay on Leishmania amazonensis [3], 11.7%. For the same compound, the IC50 was found to be 336 µM in [4], 37.9 µM in the assay on Leishmania donovani and 64.6 µM in [7].
As for `CCC(=O)N1CCCCC1C(C)(O)[C@H]1CC[C@H]2[C@@H]3CCC4C[C@@H](O)CC[C@]4(C)[C@H]3CC[C@]12C` (some centres undefined), the results for the Effect in the assay on Leishmania amazonensis [1] and in the assay with Leishmania amazonensis [3] were 4.4% and 17.7%, respectively. For the same compound, the IC50 is 11.1 µM in [4], 23.1 µM in the assay with Leishmania donovani and 22.8 µM in [7].
For `CC(O)(c1cccnc1)[C@H]1CC[C@H]2[C@@H]3CCC4C[C@@H](O)CC[C@]4(C)[C@H]3CC[C@]12C` (some centres undefined), the Effect with Leishmania amazonensis [1] was 41.9%; with Leishmania amazonensis [10], 4.7%; in the assay on Leishmania amazonensis [3], 12.4%; in the assay with Leishmania amazonensis [11], 3.1% and 4.1% and 11.1%. Also, the IC50 in the assay with Leishmania amazonensis [2] is 4.24 µM; in assay [4], above 755 µM; with Leishmania donovani, 23.4 µM; with Leishmania amazonensis [5], 3 µM; in assay [6], 0.62 µM; in assay [7] it was 13.3 µM.
In the case of `CC(O)(c1ccncc1Cl)[C@H]1CC[C@H]2[C@@H]3CCC4C[C@@H](O[Si](C)(C)C(C)(C)C)CC[C@]4(C)[C@H]3CCC12C` (some centres undefined), the IC50 is 234 µM in assay [4], above 55 µM with Leishmania donovani and above 55 µM in [7].
`CC(O)(c1ccncc1)[C@H]1CC[C@H]2[C@@H]3CCC4C[C@@H](O[Si](C)(C)C(C)(C)C)CC[C@]4(C)[C@H]3CC[C@]12C` (some centres undefined): the IC50 in the assay on Leishmania amazonensis [2] is 3.21 µM; in assay [4], 574 µM; in the assay on Leishmania donovani, 15 µM; with Leishmania amazonensis [5], 2 µM; in assay [6], 0.67 µM; in [7], 6.1 µM.
As for `CCC(=O)N1CCCCC1C(C)(O)[C@H]1CC[C@H]2[C@@H]3CCC4C[C@@H](O[Si](C)(C)C(C)(C)C)CC[C@]4(C)[C@H]3CC[C@]12C` (some centres undefined), the IC50 with Leishmania amazonensis [2] was 10.3 µM; in assay [4] it was above 520 µM; in the assay with Leishmania donovani, above 52 µM; in the assay with Leishmania amazonensis [5] it was 8 µM; in [6] it was 1 µM; in assay [7] it was above 52 µM.
For `CC(O)(C1CCCNC1)[C@H]1CC[C@H]2[C@@H]3CCC4C[C@@H](O)CC[C@]4(C)[C@H]3CC[C@]12C` (some centres undefined), the values for the Effect with Leishmania amazonensis [1] and in the assay with Leishmania amazonensis [3] were 63.7% and 13.1%, respectively. Also, the IC50 in assay [4] was found to be 29.2 µM; in the assay on Leishmania donovani, 4.8 µM; in assay [7], 18 µM.
Take `CC(O)(c1ccncc1Cl)[C@H]1CC[C@H]2[C@@H]3CCC4C[C@@H](O)CC[C@]4(C)[C@H]3CC[C@]12C` (some centres undefined): the IC50 in [4] was below 0.7 µM; with Leishmania donovani it was above 69 µM; in assay [7] it was 50 µM.
In the case of `CC(O)(c1ccccn1)[C@H]1CC[C@H]2[C@@H]3CCC4C[C@@H](O)CC[C@]4(C)[C@H]3CC[C@]12C` (some centres undefined), the Effect in the assay with Leishmania amazonensis [1] was found to be 1.6%; in the assay with Leishmania amazonensis [3], 15.5%. For the same compound, the IC50 in the assay with Leishmania amazonensis [2] was 1.14 µM; in assay [4] it was 11.3 µM; in the assay with Leishmania donovani, 14.6 µM; in the assay with Leishmania amazonensis [5] it was 1 µM; in [6], 1.03 µM; in assay [7] it was 32.9 µM.
With `CC(O)(c1cccnc1)[C@H]1CC[C@H]2[C@@H]3CCC4C[C@@H](O[Si](C)(C)C(C)(C)C)CC[C@]4(C)[C@H]3CC[C@]12C` (some centres undefined), the IC50 in the assay on Leishmania amazonensis [2] is 1.75 µM; in assay [4], above 586 µM; in the assay with Leishmania donovani it was 13.9 µM; in the assay on Leishmania amazonensis [5], 1.5 µM; in assay [6] it was 1.2 µM; in [7], 51.2 µM. Besides, the Effect with Leishmania amazonensis [11] is given as 6.6%.
Turning to `CCC(=O)N1CCCC(C(C)(O)[C@H]2CC[C@H]3[C@@H]4CCC5C[C@@H](O[Si](C)(C)C(C)(C)C)CC[C@]5(C)[C@H]4CC[C@]23C)C1` (some centres undefined), the IC50 with Leishmania amazonensis [2] was 1.21 µM; in assay [4] it was above 520 µM; in the assay with Leishmania donovani, above 52 µM; with Leishmania amazonensis [5], 1 µM; in [6], 0.6 µM; in assay [7], above 52 µM.
With `CC(O)(c1ccncc1)[C@H]1CC[C@H]2[C@@H]3CCC4C[C@@H](O)CC[C@]4(C)[C@H]3CC[C@]12C` (some centres undefined), the IC50 in the assay on Leishmania amazonensis [2] was found to be 3.41 µM; in assay [4], 30.7 µM; in the assay on Leishmania donovani, 11.3 µM; in the assay on Leishmania amazonensis [5], 3 µM; in [6] it was 0.68 µM; in [7], 35 µM.
In the case of `CC(O)(C1CCCNC1)[C@H]1CC[C@H]2[C@@H]3CCC4C[C@@H](O[Si](C)(C)C(C)(C)C)CC[C@]4(C)[C@H]3CC[C@]12C` (some centres undefined), the IC50 in the assay with Leishmania amazonensis [2] is 1.4 µM; in [4], 2.5 µM; in the assay on Leishmania donovani, 6.4 µM; in the assay on Leishmania amazonensis [5] it was 1 µM; in [6], 1.01 µM; in [7], 42.1 µM.

Broadly, the IC50 is the concentration that inhibits the measured activity by half. Lower therefore signals greater potency in that assay.
